Test system: HepG2
Test: Induction of LDLR mRNA expression in human HepG2 cells after 12 hrs by RT-PCR assay relative to untreated control
Assay type: functional
Method in brief: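 HepG2 cells kept in RPMI-1640 with 10% FBS, moved 24 h before dosing to 10% LPDS, then at ~80% confluence to RPMI-1640 with 0.5% LPDS plus compound (5.0 µg/mL in table; concentrations as indicated in figure), 12 h, 37 °C. Total RNA reverse-transcribed, TaqMan real-time PCR, comparative CT method with GAPDH reference; fold of untreated cells (=1); mean of three experiments.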

Row | Structure (SMILES) | fold change (FC)
1 | CCCC[N+]12CCc3cc4c(cc3C1Cc1ccc(OC)c(OC)c1C2)OCO4.[Br-] (stereo not drawn) | 1.1
2 | CCCc1c2[n+](cc3c(OC)c(OC)ccc13)CCc1cc3c(cc1-2)OCO3.[Cl-] | 0.9
3 | CCCOc1cc2c(cc1OCCC)-c1cc3ccc(OC)c(OC)c3c[n+]1CC2.[Br-] | 0.9
4 | CC[N+]12CCc3cc4c(cc3C1Cc1cc(OC)c(OC)cc1C2)OCO4.[Br-] (stereo not drawn) | 0.8
5 | CCOc1cc2c(cc1O)-c1cc3ccc(OC)c(OC)c3c[n+]1CC2.[Br-] | 0.9
6 | COc1cc2c(cc1OC)-c1cc3ccc(OC)c(OC)c3c[n+]1CC2.[I-] | 0.8
7 | CCCCc1c2[n+](cc3cc(OC)c(OC)cc13)CCc1cc3c(cc1-2)OCO3.[Cl-] | 0.9
8 | CC[N+]12CCc3cc4c(cc3C1Cc1ccc(OC)c(OC)c1C2)OCO4.[Br-] (stereo not drawn) | 1

Reference: ChEMBL document CHEMBL1140862, “Berberine analogues as a novel class of the low-density-lipoprotein receptor up-regulators: synthesis, structure-activity relationships, and cholesterol-lowering efficacy” (J Med Chem, 2009)
